For experiment [1], the target named is Delta-type opioid receptor (Rattus norvegicus, UniProt P33533). Nature of the experiment: Displacement of [3H]-DPDPE from DOR in rat brain membranes by liquid scintillation counting analysis. The class given is cell membranes, Membrane. In a few lines:
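Rat brain membranes at 0.5 mg/ml protein, 45 min at 35 °C with 2 nM [3H]-DPDPE in 50 mM Tris-HCl pH 7.4. Competitor range 10^-11 to 10^-5 M. Nonspecific binding with 10 μM naloxone. Filtered through PEI-soaked GF/B, scintillation counted. Ki derived; three separate experiments in duplicate.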
For orientation: Displacement assays read how much labelled ligand stays bound in the presence of the test substance.

Experiment [2] has as its target Kappa-type opioid receptor (Cavia porcellus) (UniProt P41144). Nature of the experiment: Potency index, ratio of LP1 Ki to compound Ki for KOR in guinea pig brain membranes. The class given is cell membranes. Conditions: Membrane.
Experiment [3] has as its system Rattus norvegicus. Nature of the experiment: Antinociceptive activity in rat assessed as reduction in response to heat administered ip measured 240 mins post dose by tail-flick test. It is filed as functional, organism-based. On the technique in general: Hot-plate and tail-flick tests time the reaction to a heat stimulus.
The species named for experiment [4] is Rattus norvegicus. Nature of the experiment: Ratio of Ki for DOR in rat brain membranes to Ki for MOR in rat brain membranes. The class given is cell membranes. Put shortly: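 Ratio of Ki values: DOR Ki (rat brain, [3H]-DPDPE, 2 nM) divided by MOR Ki (rat brain, [3H]-DAMGO, 1 nM), both from 45 min, 35 °C competition binding in 50 mM Tris-HCl pH 7.4.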
Experiment [5] concerns the target mu/kappa opioid receptor (Cavia porcellus, UniProt P41144+P97266). Nature of the experiment: Agonist activity at MOR/KOR in Dunkin-Hartley guinea pig ileum assessed as inhibition of electrically induced contractions after 5 mins. In a few lines: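 Guinea pig ileum longitudinal muscle/myenteric plexus strips from male guinea pigs (200–300 g), 2 g load. Transmural single pulses 0.1 Hz, 0.3 ms, 200 mA. After 60–90 min equilibration in Krebs, compounds added cumulatively, at least 5 min each. Percent inhibition of contraction; IC50 by linear regression of log concentration–effect curves, at least three trials.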

For experiment [6], the target named is Kappa-type opioid receptor (Cavia porcellus, UniProt P41144). Nature of the experiment: Displacement of [3H]-(+)-U69,593 from KOR in guinea pig brain membranes by liquid scintillation counting analysis. It is filed as cell membranes, Membrane. Put shortly: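 Guinea pig brain membranes (0.5 mg/ml) incubated 30 min at 30 °C with 1 nM [3H]-(+)-U69,593. Compounds tested from 10^-11 to 10^-5 M. Nonspecific binding with 10 μM unlabeled naloxone. GF/B filtration, liquid scintillation counting. Ki calculated; means of three experiments, each in duplicate.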
Sequence of Kappa-type opioid receptor (P41144 whole entry): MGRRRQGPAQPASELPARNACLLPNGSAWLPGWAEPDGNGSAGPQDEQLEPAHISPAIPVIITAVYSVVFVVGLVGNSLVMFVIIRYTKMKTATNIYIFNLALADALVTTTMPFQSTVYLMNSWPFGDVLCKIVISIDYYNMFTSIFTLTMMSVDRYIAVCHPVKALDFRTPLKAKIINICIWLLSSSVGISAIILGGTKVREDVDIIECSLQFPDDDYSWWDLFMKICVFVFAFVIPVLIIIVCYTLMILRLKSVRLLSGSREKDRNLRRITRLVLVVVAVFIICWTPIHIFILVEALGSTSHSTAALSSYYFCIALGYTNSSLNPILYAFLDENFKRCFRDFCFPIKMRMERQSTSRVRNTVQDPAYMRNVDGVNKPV

The test system of experiment [7] is Rattus norvegicus. Nature of the experiment: Antinociceptive activity in rat assessed as reduction in response to heat administered ip measured 45 to 180 mins post dose by tail-flick test. It is filed as functional, organism-based.
In experiment [8] the target is Mu-type opioid receptor (Rattus norvegicus, UniProt P33535). Nature of the experiment: Displacement of [3H]-DAMGO from MOR in rat brain membranes by liquid scintillation counting analysis. The class given is cell membranes, Membrane. Put shortly:
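Rat brain membranes, 0.4 mg/ml protein, incubated 45 min at 35 °C with 1 nM [3H]-DAMGO in 50 mM Tris-HCl pH 7.4. Filtration on PEI-presoaked GF/B filters, scintillation counting. Ki calculated; three experiments, each in duplicate.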

In experiment [9] the target is Kappa-type opioid receptor (Cavia porcellus) (UniProt P41144). Nature of the experiment: Antagonist activity at KOR in Dunkin-Hartley guinea pig ileum assessed as inhibition of electrically induced contractions after 5 mins by measuring ratio of IC50 for test compounds in presence and absence of nBNI. Put shortly:
(§1)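 Isolated tissue (ileum for MOR/KOR, vas deferens for DOR) pre-incubated with a 1 μM selective antagonist (NLX or NTI 20 min; norBNI 30 min), then agonist curves repeated. Ke from ratio of IC50 with and without antagonist, by single dose method. Mean ± SEM of four independent tissues.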

The species named for experiment [10] is Rattus norvegicus. Nature of the experiment: Antinociceptive activity in rat assessed as reduction in response to heat pretreated with naloxone for 30 mins prior to compound treatment by tail-flick test. The class given is functional.
Experiment [11] is described as follows: Agonist activity at DOR in CD-1 mouse vasa deferentia assessed as inhibition of electrically induced contractions after 5 mins. In a few lines:
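Mouse vas deferens at 0.5 g tension; after equilibration, pulses 20 Hz, 0.5 ms, 1 s duration every 40 s. After 60 min equilibration in Krebs, cumulative compound additions, minimum 5 min apart. Contraction inhibition as percent of baseline; IC50 from linear regression of log concentration–effect curves, at least three trials.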

Experiment [12] has as its target Mu-type opioid receptor (Cavia porcellus) (UniProt P97266). Nature of the experiment: Antagonist activity at MOR in Dunkin-Hartley guinea pig ileum assessed as inhibition of electrically induced contractions after 5 mins by measuring ratio of IC50 for test compounds in presence and absence of NLX. Put shortly: as §1
Experiment [13] is filed under the species Mus musculus. Nature of the experiment: Antagonist activity at DOR in CD-1 mouse vasa deferentia assessed as inhibition of electrically induced contractions after 5 mins by measuring ratio of IC50 for test compounds in presence and absence of […]. Put shortly: as §1
The nature of experiment [14]: Ratio of Ki for KOR in guinea pig brain membranes to Ki for MOR in rat brain membranes. It is filed as cell membranes. In a few lines:
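Ratio of KOR Ki (guinea pig brain, 1 nM [3H]-(+)-U69,593, 30 min at 30 °C) to MOR Ki (rat brain, 1 nM [3H]-DAMGO, 45 min at 35 °C).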

The test system of experiment [15] is Rattus norvegicus. Nature of the experiment: Antinociceptive activity in rat assessed as reduction in response to heat administered ip measured 60 mins post dose by tail-flick test. It is filed as functional.

Each structure is given as a SMILES string. The source made the active and inactive calls. The rule behind the calls is not given here.

Sequence of Kappa-type opioid receptor (Cavia porcellus) (P41144 whole entry): as above
Sequence of Mu-type opioid receptor (Cavia porcellus) (P97266 whole entry): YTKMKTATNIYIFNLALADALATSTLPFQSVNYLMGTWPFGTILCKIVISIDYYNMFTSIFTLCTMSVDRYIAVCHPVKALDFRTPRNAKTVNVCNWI
Sequence of Delta-type opioid receptor (P33533 whole entry): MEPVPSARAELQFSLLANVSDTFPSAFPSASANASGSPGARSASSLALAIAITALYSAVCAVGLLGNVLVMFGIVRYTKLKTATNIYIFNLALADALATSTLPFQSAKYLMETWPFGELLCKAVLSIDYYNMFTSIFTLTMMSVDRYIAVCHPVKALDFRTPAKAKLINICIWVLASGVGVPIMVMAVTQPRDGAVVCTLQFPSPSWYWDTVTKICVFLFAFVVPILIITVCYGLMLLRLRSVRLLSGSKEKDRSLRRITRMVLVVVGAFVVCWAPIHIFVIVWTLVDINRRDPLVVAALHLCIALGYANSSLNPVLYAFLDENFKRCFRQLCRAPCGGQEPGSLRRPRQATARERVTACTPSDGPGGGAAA
Sequence of Mu-type opioid receptor (P33535 whole entry): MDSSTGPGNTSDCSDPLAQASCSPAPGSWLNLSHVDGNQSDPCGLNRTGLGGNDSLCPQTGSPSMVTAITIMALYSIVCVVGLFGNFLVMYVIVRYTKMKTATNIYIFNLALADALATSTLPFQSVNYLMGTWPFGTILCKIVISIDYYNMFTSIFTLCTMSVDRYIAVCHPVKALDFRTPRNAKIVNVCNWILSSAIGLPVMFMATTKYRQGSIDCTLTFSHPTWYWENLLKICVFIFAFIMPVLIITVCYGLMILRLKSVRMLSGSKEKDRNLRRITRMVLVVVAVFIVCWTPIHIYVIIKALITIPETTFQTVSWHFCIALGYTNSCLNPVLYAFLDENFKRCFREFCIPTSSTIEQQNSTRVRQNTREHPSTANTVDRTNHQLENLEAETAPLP

As to `COC(CN1CC[C@@]2(C)c3cc(O)ccc3C[C@@H]1[C@@H]2C)c1ccccc1` (stereo partly specified), the values for the Ki in experiment [1], in [6] and in experiment [8] were 6.6 nM, 15.2 nM and 1.08 nM, respectively. For the same molecule, the Ratio Ki in [2] is 7; in [4], 6.1; in experiment [14], 14.1. For the same molecule, the Activity entry in experiment [3] is “Dose-dependent effect”. Further, the concentration for half-maximal inhibition (IC50) in experiment [5] came to 21.5 nM; in experiment [11], 4.4 nM. Also, in [7], the result was Active. Besides, the figures for the Ke in experiment [9], in experiment [12] and in experiment [13] were greater than 3000 nM, 19 nM and 3.9 nM, respectively. For the same molecule, the outcome in experiment [10] was inactive. Besides, the median effective dose (ED50) in [15] (1 h) was 0.9 mg/kg.
Turning to `C[C@H]1[C@H]2Cc3ccc(O)cc3[C@]1(C)CCN2CCC(=O)Nc1ccccc1`, the results for the Ratio Ki in experiment [4] and in [14] were 33.8 and 132, respectively. Further, the half-maximal inhibitory concentration (IC50) in experiment [5] was determined as 1.9 nM; in [11], 1240 nM. Moreover, the Ke in experiment [9] amounted to 10.8 nM; in experiment [12], 2.3 nM.
For the molecule `C[C@H]1[C@H]2Cc3ccc(O)cc3[C@]1(C)CCN2C[C@H](O)c1ccccc1`, the figures for the Ki in experiment [1], in experiment [6] and in [8] were 9.6 nM, 7.3 nM and 2.47 nM, respectively. In addition, the Ratio Ki came out at 15 in experiment [2], 3.88 in experiment [4] and 2.95 in experiment [14]. Besides, the Activity result in [3] was “Dose-dependent effect”. Also, the results for the half-maximal inhibitory concentration (IC50) in [5] and in experiment [11] were 49.2 nM and 10.8 nM, respectively. Besides, the Ke is 20 nM in [9], 35 nM in experiment [12] and 4 nM in experiment [13]. Moreover, the result in [10] was inactive.
Take `CN1CC[C@]23c4c5ccc(O)c4O[C@H]2[C@@H](O)C=C[C@H]3[C@H]1C5`: in experiment [15], the outcome was inactive.
As to `C[C@H]1[C@H]2Cc3ccc(O)cc3[C@]1(C)CCN2CC(C)(O)c1ccccc1` (stereo partly specified), the results for the Ki in experiment [1], in [6] and in experiment [8] were 160 nM, 10.5 nM and 60 nM, respectively. Also, the Ratio Ki was 10 in experiment [2], 2.66 in experiment [4] and 0.17 in experiment [14]. The IC50 in experiment [5] is 194.4 nM; in [11], 794 nM.
`C[C@H]1[C@H]2Cc3ccc(O)cc3[C@]1(C)CCN2C[C@@H](O)c1ccccc1`: the values for the inhibitory constant (Ki) in experiment [1], in experiment [6] and in experiment [8] were 0.8 nM, 2.22 nM and 0.5 nM, respectively. Further, the Ratio Ki in [2] was determined as 49; in experiment [4], 1.6; in experiment [14] it was 4.44. The Activity result in experiment [3] was “Dose-dependent effect”. Moreover, the IC50 in [5] was 9.9 nM; in experiment [11], 11.8 nM. Moreover, the values for the Ke in [9], in experiment [12] and in experiment [13] were 9 nM, 21 nM and 5.4 nM, respectively. In addition, in experiment [10], the outcome was inactive.

In general, Ki refers to the equilibrium dissociation constant of an inhibitor or competing ligand from its target. By IC50 is commonly meant the concentration needed to halve the response being measured. A word on the ED50: it is the midpoint of the dose-response relation.

The values are drawn from ChEMBL document CHEMBL4052787, “Development of novel LP1-based analogues with enhanced delta opioid receptor profile” (Bioorg Med Chem, 2017).
